Assay results as given in publication PMC5084670 (Cancer Science, 2016).

Test: Phase I dose-escalation study: safety, adverse events
Assay type: in vivo, human
How it was run: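 Oral test compound was given once daily in 28-day cycles after a 7-day single-dose run-in, in Japanese and Hong Kong/Taiwan groups escalated separately. Toxicity was graded by CTCAE v3.0 using laboratory tests, physical examination, vital signs, weight and periodic ECG. DLTs were grade 3–4 events over the run-in plus cycle 1. MTD was set by an adaptive Bayesian logistic regression model with overdose control.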

[1] = group 2, 400 mg q.d. (n = 12), All grades
[2] = group 2, 400 mg q.d. (n = 12), Grade 3
[3] = group 2, 400 mg q.d. (n = 12), Grade 4
[4] = group 2, 600 mg q.d. (n = 8), All grades
[5] = group 2, 600 mg q.d. (n = 8), Grade 3
[6] = group 2, 600 mg q.d. (n = 8), Grade 4
[7] = group 2, 800 mg q.d. (n = 4), All grades
[8] = group 2, 800 mg q.d. (n = 4), Grade 3
[9] = group 2, 800 mg q.d. (n = 4), Grade 4
[10] = group 2, All patients (n = 24), All grades
[11] = group 2, All patients (n = 24), Grade 3
[12] = group 2, All patients (n = 24), Grade 4

Cc1c(C(=O)Nc2ccc(N3C[C@@H](C)O[C@@H](C)C3)nc2)cccc1-c1ccc(OC(F)(F)F)cc1 [Sonidegib]
Dysgeusia (drug-related adverse event) [1]: 2 (17) n (%)
Fatigue (drug-related adverse event) [1]: 4 (33) n (%)
Hepatic function abnormal (drug-related adverse event) [1]: 2 (17) n (%)
Muscular weakness (drug-related adverse event) [1]: 0 (0) n (%)
Myalgia (drug-related adverse event) [1]: 2 (17) n (%)
Nausea (drug-related adverse event) [1]: 0 (0) n (%)
Pyrexia (drug-related adverse event) [1]: 0 (0) n (%)
Vomiting (drug-related adverse event) [1]: 0 (0) n (%)
Blood creatine kinase increased (drug-related adverse event) [2]: 1 (8) n (%)
Decreased appetite (drug-related adverse event) [2]: 0 (0) n (%)
Diarrhea (drug-related adverse event) [2]: 0 (0) n (%)
Dizziness (drug-related adverse event) [2]: 0 (0) n (%)
Dysgeusia (drug-related adverse event) [2]: 0 (0) n (%)
Fatigue (drug-related adverse event) [2]: 0 (0) n (%)
Hepatic function abnormal (drug-related adverse event) [2]: 0 (0) n (%)
Muscular weakness (drug-related adverse event) [2]: 0 (0) n (%)
Myalgia (drug-related adverse event) [2]: 0 (0) n (%)
Nausea (drug-related adverse event) [2]: 0 (0) n (%)
Pyrexia (drug-related adverse event) [2]: 0 (0) n (%)
Vomiting (drug-related adverse event) [2]: 0 (0) n (%)
Blood creatine kinase increased (drug-related adverse event) [3]: 1 (8) n (%)
Decreased appetite (drug-related adverse event) [3]: 0 (0) n (%)
Diarrhea (drug-related adverse event) [3]: 0 (0) n (%)
Dizziness (drug-related adverse event) [3]: 0 (0) n (%)
Dysgeusia (drug-related adverse event) [3]: 0 (0) n (%)
Fatigue (drug-related adverse event) [3]: 0 (0) n (%)
Hepatic function abnormal (drug-related adverse event) [3]: 0 (0) n (%)
Muscular weakness (drug-related adverse event) [3]: 0 (0) n (%)
Myalgia (drug-related adverse event) [3]: 0 (0) n (%)
Nausea (drug-related adverse event) [3]: 0 (0) n (%)
Pyrexia (drug-related adverse event) [3]: 0 (0) n (%)
Vomiting (drug-related adverse event) [3]: 0 (0) n (%)
Blood creatine kinase increased (drug-related adverse event) [4]: 3 (38) n (%)
Decreased appetite (drug-related adverse event) [4]: 3 (38) n (%)
Diarrhea (drug-related adverse event) [4]: 1 (13) n (%)
Dizziness (drug-related adverse event) [4]: 1 (13) n (%)
Dysgeusia (drug-related adverse event) [4]: 3 (38) n (%)
Fatigue (drug-related adverse event) [4]: 1 (13) n (%)
Hepatic function abnormal (drug-related adverse event) [4]: 2 (25) n (%)
Muscular weakness (drug-related adverse event) [4]: 1 (13) n (%)
Myalgia (drug-related adverse event) [4]: 3 (38) n (%)
Nausea (drug-related adverse event) [4]: 3 (38) n (%)
Pyrexia (drug-related adverse event) [4]: 1 (13) n (%)
Vomiting (drug-related adverse event) [4]: 2 (25) n (%)
Blood creatine kinase increased (drug-related adverse event) [5]: 0 (0) n (%)
Decreased appetite (drug-related adverse event) [5]: 0 (0) n (%)
Diarrhea (drug-related adverse event) [5]: 0 (0) n (%)
Dizziness (drug-related adverse event) [5]: 0 (0) n (%)
Dysgeusia (drug-related adverse event) [5]: 0 (0) n (%)
Fatigue (drug-related adverse event) [5]: 0 (0) n (%)
Hepatic function abnormal (drug-related adverse event) [5]: 1 (13) n (%)
Muscular weakness (drug-related adverse event) [5]: 0 (0) n (%)
Myalgia (drug-related adverse event) [5]: 1 (13) n (%)
Nausea (drug-related adverse event) [5]: 0 (0) n (%)
Pyrexia (drug-related adverse event) [5]: 0 (0) n (%)
Vomiting (drug-related adverse event) [5]: 0 (0) n (%)
Blood creatine kinase increased (drug-related adverse event) [6]: 1 (13) n (%)
Decreased appetite (drug-related adverse event) [6]: 0 (0) n (%)
Diarrhea (drug-related adverse event) [6]: 0 (0) n (%)
Dizziness (drug-related adverse event) [6]: 0 (0) n (%)
Dysgeusia (drug-related adverse event) [6]: 0 (0) n (%)
Fatigue (drug-related adverse event) [6]: 0 (0) n (%)
Hepatic function abnormal (drug-related adverse event) [6]: 0 (0) n (%)
Muscular weakness (drug-related adverse event) [6]: 0 (0) n (%)
Myalgia (drug-related adverse event) [6]: 0 (0) n (%)
Nausea (drug-related adverse event) [6]: 0 (0) n (%)
Pyrexia (drug-related adverse event) [6]: 0 (0) n (%)
Vomiting (drug-related adverse event) [6]: 0 (0) n (%)
DLT in cycle 1 (creatine kinase elevation) (group 2, 800 mg): single DLT
Blood creatine kinase increased (drug-related adverse event) [7]: 3 (75) n (%)
Decreased appetite (drug-related adverse event) [7]: 2 (50) n (%)
Diarrhea (drug-related adverse event) [7]: 1 (25) n (%)
Dizziness (drug-related adverse event) [7]: 1 (25) n (%)
Dysgeusia (drug-related adverse event) [7]: 1 (25) n (%)
Fatigue (drug-related adverse event) [7]: 3 (75) n (%)
Hepatic function abnormal (drug-related adverse event) [7]: 3 (75) n (%)
Muscular weakness (drug-related adverse event) [7]: 3 (75) n (%)
Myalgia (drug-related adverse event) [7]: 3 (75) n (%)
Nausea (drug-related adverse event) [7]: 2 (50) n (%)
Pyrexia (drug-related adverse event) [7]: 1 (25) n (%)
Vomiting (drug-related adverse event) [7]: 1 (25) n (%)
Blood creatine kinase increased (drug-related adverse event) [8]: 0 (0) n (%)
Decreased appetite (drug-related adverse event) [8]: 1 (25) n (%)
Diarrhea (drug-related adverse event) [8]: 0 (0) n (%)
Dizziness (drug-related adverse event) [8]: 0 (0) n (%)
Dysgeusia (drug-related adverse event) [8]: 0 (0) n (%)
Fatigue (drug-related adverse event) [8]: 2 (50) n (%)
Hepatic function abnormal (drug-related adverse event) [8]: 2 (50) n (%)
Muscular weakness (drug-related adverse event) [8]: 2 (50) n (%)
Myalgia (drug-related adverse event) [8]: 1 (25) n (%)
Nausea (drug-related adverse event) [8]: 0 (0) n (%)
Pyrexia (drug-related adverse event) [8]: 0 (0) n (%)
Vomiting (drug-related adverse event) [8]: 0 (0) n (%)
Blood creatine kinase increased (drug-related adverse event) [9]: 2 (50) n (%)
Decreased appetite (drug-related adverse event) [9]: 0 (0) n (%)
Diarrhea (drug-related adverse event) [9]: 0 (0) n (%)
Dizziness (drug-related adverse event) [9]: 0 (0) n (%)
Dysgeusia (drug-related adverse event) [9]: 0 (0) n (%)
Fatigue (drug-related adverse event) [9]: 0 (0) n (%)
Hepatic function abnormal (drug-related adverse event) [9]: 0 (0) n (%)
Muscular weakness (drug-related adverse event) [9]: 0 (0) n (%)
Myalgia (drug-related adverse event) [9]: 0 (0) n (%)
Nausea (drug-related adverse event) [9]: 0 (0) n (%)
Pyrexia (drug-related adverse event) [9]: 0 (0) n (%)
Vomiting (drug-related adverse event) [9]: 0 (0) n (%)
Blood creatine kinase increased (drug-related adverse event) [10]: 12 (50) n (%)
Decreased appetite (drug-related adverse event) [10]: 5 (21) n (%)
Diarrhea (drug-related adverse event) [10]: 2 (8) n (%)
Dizziness (drug-related adverse event) [10]: 2 (8) n (%)
Dysgeusia (drug-related adverse event) [10]: 6 (25) n (%)
Fatigue (drug-related adverse event) [10]: 8 (33) n (%)
Hepatic function abnormal (drug-related adverse event) [10]: 7 (29) n (%)
Muscular weakness (drug-related adverse event) [10]: 4 (17) n (%)
Myalgia (drug-related adverse event) [10]: 8 (33) n (%)
Nausea (drug-related adverse event) [10]: 5 (21) n (%)
Pyrexia (drug-related adverse event) [10]: 2 (8) n (%)
Vomiting (drug-related adverse event) [10]: 3 (13) n (%)
Blood creatine kinase increased (drug-related adverse event) [11]: 1 (4) n (%)
Decreased appetite (drug-related adverse event) [11]: 1 (4) n (%)
Diarrhea (drug-related adverse event) [11]: 0 (0) n (%)
Dizziness (drug-related adverse event) [11]: 0 (0) n (%)
Dysgeusia (drug-related adverse event) [11]: 0 (0) n (%)
Fatigue (drug-related adverse event) [11]: 2 (8) n (%)
Hepatic function abnormal (drug-related adverse event) [11]: 3 (13) n (%)
Muscular weakness (drug-related adverse event) [11]: 2 (8) n (%)
Myalgia (drug-related adverse event) [11]: 2 (8) n (%)
Nausea (drug-related adverse event) [11]: 0 (0) n (%)
Pyrexia (drug-related adverse event) [11]: 0 (0) n (%)
Vomiting (drug-related adverse event) [11]: 0 (0) n (%)
Blood creatine kinase increased (drug-related adverse event) [12]: 4 (17) n (%)
Decreased appetite (drug-related adverse event) [12]: 0 (0) n (%)
Diarrhea (drug-related adverse event) [12]: 0 (0) n (%)
Dizziness (drug-related adverse event) [12]: 0 (0) n (%)
Dysgeusia (drug-related adverse event) [12]: 0 (0) n (%)
Fatigue (drug-related adverse event) [12]: 0 (0) n (%)
Hepatic function abnormal (drug-related adverse event) [12]: 0 (0) n (%)
Muscular weakness (drug-related adverse event) [12]: 0 (0) n (%)
Myalgia (drug-related adverse event) [12]: 0 (0) n (%)
Nausea (drug-related adverse event) [12]: 0 (0) n (%)
Pyrexia (drug-related adverse event) [12]: 0 (0) n (%)
Vomiting (drug-related adverse event) [12]: 0 (0) n (%)
Maximum tolerated dose (MTD) (group 2, Bayesian logistic regression model, all grade 3 or 4 blood CK elevation incidents): 600 mg q.d.
Drug-related AE: abnormal hepatic function (group 2, all doses): 29%
Drug-related AE: fatigue (group 2, all doses): 33%
Drug-related AE: increase in CK levels (group 2, all doses): 50%
Drug-related AE: myalgia (group 2, all doses): 33%
Patients with at least one AE suspected to be related to sonidegib (group 2, n = 18): 75%
Patients with SAEs that led to drug discontinuation (in each group): four
Time to recovery of CK after interruption of drug (most cases): 1 month
Renal impairment or renal failure (patients with grade 3 or 4 CK elevation and high blood myoglobin): no patients experienced renal impairment or renal failure
CK re-elevation after restart with a 200 mg dose (three patients at 400 mg interrupted for grade 3 CK elevation): not observed
